Assay results from ChEMBL document CHEMBL1687902, “Discovery of potent inhibitors of soluble epoxide hydrolase by combinatorial library design and structure-based virtual screening” (J Med Chem, 2011).

Columns and labels:
[1] = Inhibition of chimeric mouse-human sEH assessed as 6,8-difluoro-4-methylumbelliferyl trans-2,3-epoxy-3-phenylpropylcarbonate hydrolysis preincubated for 10 mins before addition of substrate by fluorometric assay
[2] = Metabolic stability in human liver microsomes assessed as compound remaining after 30 mins; assay type: ADME, Microsome; conditions: read-out: Stability
How it was run: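 Pooled human liver microsomes, compound at 1 μM in 100 mM phosphate buffer pH 7.4. NADP+ regenerating system (1 mM NADP+, 5 mM isocitric acid, 1 U/mL isocitric dehydrogenase) with 1 mM MgCl2. Read-out is percent parent remaining after 30 min incubation.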

[3] = tested on: soluble epoxide hydrolase (Chlorocebus aethiops); assay: Inhibition of native sEH in african green monkey COS7 cells assessed as 11,12-epoxyeicosatrienoic acid hydrolysis preincubated for 1 hr before substrate addition measured after 2 hrs by LC/MS/MS; conditions: cos-7

| Structure (SMILES) | IC50 [1] | remaining at 0.5 h [2] | IC50 [3] |
| --- | --- | --- | --- |
| CC(=O)c1ccc(N2CCC(CC(=O)Nc3nc4ccc(C)cc4o3)CC2)cc1 | 184 nM | – | – |
| Cc1ccc2nc(NC(=O)CC3CCN(C(=O)OC(C)(C)C)CC3)oc2c1 | 202 nM | – | – |
| CC(=O)c1ccc(N2CCC(CC(=O)Nc3nc4cc(C)cc(C)c4o3)CC2)cc1 | 46.5 nM | 22% | 1.42 nM |
| CC(C)(C)OC(=O)N1CCC(CC(=O)Nc2nc3ccccc3o2)CC1 | 94.3 nM | 83% | 10.3 nM |
| CC(C)(C)OC(=O)N1CCC(CC(=O)Nc2nc3cc(Cl)ccc3o2)CC1 | 6.92 nM | 43% | 1.54 nM |
| CC(=O)c1ccc(N2CCC(CC(=O)Nc3nc4ccccc4o3)CC2)cc1 | 19.4 nM | 62% | 22 nM |
| CC(=O)c1ccc(N2CCC(CC(=O)Nc3nc4cc(Cl)ccc4o3)CC2)cc1 | 3.58 nM | 45% | 4.68 nM |

More lines, in order of falling IC50 [1], values ahead:

| IC50 [1] | remaining at 0.5 h [2] | IC50 [3] | Structure (SMILES) |
| --- | --- | --- | --- |
| 272 nM | – | – | Cc1cccc2oc(NC(=O)CC3CCN(C(=O)OC(C)(C)C)CC3)nc12 |
| 109 nM | – | – | CC(=O)c1ccc(N2CCC(CC(=O)Nc3nc4c(C)cccc4o3)CC2)cc1 |
| 73 nM | 22% | 4.38 nM | Cc1cc(C)c2oc(NC(=O)CC3CCN(C(=O)OC(C)(C)C)CC3)nc2c1 |
| 11.4 nM | 6% | 0.486 nM | Cc1ccc2oc(NC(=O)CC3CCN(C(=O)OC(C)(C)C)CC3)nc2c1 |
| 3.61 nM | 53% | 5.76 nM | CC(=O)c1ccc(N2CCC(CC(=O)Nc3nc4cc(C)ccc4o3)CC2)cc1 |
